Reference: ChEMBL document CHEMBL3769384, “Discovery of Tetrahydropyrazolopyridine as Sphingosine 1-Phosphate Receptor 3 (S1P3)-Sparing S1P1 Agonists Active at Low Oral Doses” (J Med Chem, 2016)
pEC50, pIC50: −log10 of the molar value.

How the values were obtained:
[1] = target: Cytochrome P450 3A4 (Homo sapiens, UniProt P08684); assay: Inhibition of human CYP3A4 by VG metabolism assay; format: ADME
[2] = target: Sphingosine 1-phosphate receptor 3 (Homo sapiens, UniProt Q99500); assay: Agonist activity at human S1P3 receptor expressed in RBL cells by [35S]GTP-gammaS accumulation assay; format: cell-based
Sphingosine 1-phosphate receptor 3, sequence (Q99500 whole entry): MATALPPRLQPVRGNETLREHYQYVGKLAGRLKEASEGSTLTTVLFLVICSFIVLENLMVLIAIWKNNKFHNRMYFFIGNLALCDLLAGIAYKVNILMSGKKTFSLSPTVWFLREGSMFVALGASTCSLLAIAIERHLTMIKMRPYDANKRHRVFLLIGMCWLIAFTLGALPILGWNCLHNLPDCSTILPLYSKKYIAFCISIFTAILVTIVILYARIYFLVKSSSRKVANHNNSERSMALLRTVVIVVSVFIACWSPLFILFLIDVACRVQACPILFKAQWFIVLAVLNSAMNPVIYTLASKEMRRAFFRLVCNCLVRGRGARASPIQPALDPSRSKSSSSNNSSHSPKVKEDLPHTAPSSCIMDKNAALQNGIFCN
Method in brief: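 Sucrose-gradient-purified RBL S1P3 membranes (0.44 µg/well) precoupled 30 min on ice to WGA SPA beads with 2 µg/well saponin in HEPES/MgCl2/NaCl buffer pH 7.4. 5 µM GDP final and 0.3 nM [35S]GTPγS final added, then dispensed onto compound in DMSO. Read by scintillation proximity after 3 h at room temperature.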

[3] = Lipophilicity, log D of the compound at pH 7.4 by chromatography; format: physicochemical; conditions: buffer
[4] = target: T1, Sphingosine 1-phosphate receptor 4 (Homo sapiens, UniProt O95977); assay: Agonist activity at human S1P4 receptor expressed in CHO-K1 cells by aequorin calcium accumulation assay; format: functional, cell-based
T1 sequence (O95977 whole entry): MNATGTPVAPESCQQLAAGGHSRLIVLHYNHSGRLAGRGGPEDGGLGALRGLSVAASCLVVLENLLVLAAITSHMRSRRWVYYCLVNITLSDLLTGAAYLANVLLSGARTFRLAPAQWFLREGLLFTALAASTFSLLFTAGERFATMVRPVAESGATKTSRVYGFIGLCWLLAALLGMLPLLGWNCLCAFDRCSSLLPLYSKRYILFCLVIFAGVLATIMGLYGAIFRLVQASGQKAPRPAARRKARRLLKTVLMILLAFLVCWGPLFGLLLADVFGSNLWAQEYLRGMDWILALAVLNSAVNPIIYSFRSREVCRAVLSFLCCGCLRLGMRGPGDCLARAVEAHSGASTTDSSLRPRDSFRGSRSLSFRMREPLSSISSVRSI
Method in brief: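 CHO-K1 aequorin lines revived in DMEM F12 with 10% charcoal-stripped FBS, recovered 30 min at 37°C, then loaded 18-24 h at room temperature in the dark with 5 µM coelenterazine at 2.5x10^6 cells/mL. Cells were added at 1x10^5/well to compound, and flash luminescence was recorded immediately.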

[5] = system: Salmonella typhimurium; assay: Mutagenicity in Salmonella typhimurium by Ames test; format: toxicity, organism-based; conditions: salmonella enterica subsp. enterica serovar typhimurium
[6] = Lipophilicity, log D of the compound at pH 10.5 by chromatography; format: physicochemical; conditions: buffer
[7] = target: Cytochrome P450 2C9 (Homo sapiens, UniProt P11712); assay: Inhibition of CYP2C9 (unknown origin) coexpressed in Escherichia coli with human NADPH reductase using 7-methoxy-4-trifluoromethylcoumarin-3-acetic acid as substrate after 10 mins by fluorescence assay; format: ADME
Cytochrome P450 2C9, sequence (P11712 whole entry, canonical isoform): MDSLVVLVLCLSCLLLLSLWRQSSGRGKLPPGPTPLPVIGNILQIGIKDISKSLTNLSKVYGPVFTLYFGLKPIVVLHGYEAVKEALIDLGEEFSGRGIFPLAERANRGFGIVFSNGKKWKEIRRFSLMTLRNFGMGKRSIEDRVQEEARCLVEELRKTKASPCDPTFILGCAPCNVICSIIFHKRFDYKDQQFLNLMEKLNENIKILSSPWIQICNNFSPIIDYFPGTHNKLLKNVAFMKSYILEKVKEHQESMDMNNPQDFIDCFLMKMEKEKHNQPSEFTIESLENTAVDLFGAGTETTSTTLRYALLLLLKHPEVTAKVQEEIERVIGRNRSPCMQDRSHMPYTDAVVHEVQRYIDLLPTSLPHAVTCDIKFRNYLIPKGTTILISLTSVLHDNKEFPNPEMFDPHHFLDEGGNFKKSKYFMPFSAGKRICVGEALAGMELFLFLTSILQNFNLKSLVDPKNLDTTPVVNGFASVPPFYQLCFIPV
Method in brief: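 Recombinant CYP co-expressed in E. coli with human NADPH reductase, incubated with an isoform-specific pro-fluorescent substrate and compound (nine concentrations, 0.1-100 µM) plus a 0.2 mM NADPH regenerating system for 10 min at 37°C. Fluorescent metabolite formation was monitored.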

[8] = Fraction unbound in human blood after 4 hrs by LC-MS/MS analysis; format: ADME, tissue-based
Method in brief: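 Fresh blood (CD rat, CD1 mouse, Beagle dog, single human donor) spiked at 1000 ng/mL and dialysed against PBS by rapid equilibrium dialysis for 4 h at 37°C. Matrix-matched LC-MS/MS; unbound fraction taken from the buffer/blood peak area ratio.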

[9] = system: Hepatocyte; assay: Intrinsic clearance in Sprague-Dawley rat hepatocytes at 0.5 uM after 2 hrs by LC-MS/MS analysis; format: ADME, cell-based
Method in brief: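 Compound at 0.5 µM incubated with pooled cryopreserved hepatocytes (0.7 million cells/mL) in Williams Medium E at 37°C under CO2/O2. Supernatants analysed by LC-MS/MS. CLi was derived from a first-order rate constant, scaled with 1.2x10^8 cells/g liver (human, rat, mouse) or 2.4x10^8 cells/g liver (dog).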

Cytochrome P450 3A4, sequence (P08684 whole entry): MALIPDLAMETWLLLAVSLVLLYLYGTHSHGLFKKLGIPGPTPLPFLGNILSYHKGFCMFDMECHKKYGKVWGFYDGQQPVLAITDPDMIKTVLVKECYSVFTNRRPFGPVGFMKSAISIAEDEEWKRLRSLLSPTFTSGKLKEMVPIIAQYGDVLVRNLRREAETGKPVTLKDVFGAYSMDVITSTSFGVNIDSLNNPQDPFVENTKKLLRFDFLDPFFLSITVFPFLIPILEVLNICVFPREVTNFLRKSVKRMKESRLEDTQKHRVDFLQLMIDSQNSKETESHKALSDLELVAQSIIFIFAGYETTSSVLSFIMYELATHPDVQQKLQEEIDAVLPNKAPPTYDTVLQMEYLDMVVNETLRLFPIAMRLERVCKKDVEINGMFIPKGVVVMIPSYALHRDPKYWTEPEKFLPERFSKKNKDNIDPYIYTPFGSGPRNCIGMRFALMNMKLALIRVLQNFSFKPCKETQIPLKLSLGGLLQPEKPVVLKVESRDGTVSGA

With `Cc1c2c(nn1-c1nnc(-c3ccc(OC(C)C)c(Cl)c3)s1)CCN(CCC(=O)O)C2` the pIC50 [1] was less than 4.30, the pEC50 [2] was less than 4.50 and the chromatographic logD [3] was 3.73. For the same compound, the pEC50 [4] was less than 4.40, the Activity [5] was “Non-toxic” and the chromatographic logD [6] was 1.53. The pIC50 [7] was less than 4.30, the fraction unbound at 4 h [8] was 0.008 and the CLH [9] was 3.2 mL/min/g.
